# Reference: ChEMBL document CHEMBL1155362, “Synthesis, characterization and derivatization of some novel types of mono- and bis-imidazolidineiminothiones and imidazolidineiminodithiones with antitumor, antiviral, antibacterial and antifungal activities--part I” (Eur J Med Chem, 2009)
# Assays:
# Candida albicans [1] = assay: Antifungal activity against Candida albicans IMRU 3669 at 2.5 mg/ml by agar disk diffusion assay; type: functional; details: read-out: DIZ
# Outline: (§1)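 Fungi maintained on Czapek's Dox agar; agar well diffusion with 1 cm wells and […] of each concentration (1, 2.5, 5 mg/mL) in DMF; inhibition zone diameter measured.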
# Aspergillus niger [2] = assay: Antifungal activity against Aspergillus niger Ferm-BAM C-21 at 2.5 mg/ml by agar disk diffusion assay; type: functional; details: read-out: DIZ; outline: as §1
# Bacillus subtilis [3] = assay: Antibacterial activity against Bacillus subtilis NCIB 3610 at 5 mg/ml by agar disk diffusion assay; type: functional
# Candida albicans [4] = assay: Antifungal activity against Candida albicans IMRU 3669 by macrotube dilution assay; type: functional
# Outline: (§2)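 Macrotube twofold dilution per NCCLS/CLSI guidelines for fungi; 2 mg compound in 2.0 mL DMF, serially diluted across 14 tubes of Czapek's Dox medium, with a control tube; inoculum added to halve the concentration; 30 °C for 72 h; MIC is the lowest concentration without visible growth.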
# Bacillus subtilis [5] = assay: Antibacterial activity against Bacillus subtilis NCIB 3610 at 1 mg/ml by agar disk diffusion assay; type: functional
# Bacillus subtilis [6] = assay: Antibacterial activity against Bacillus subtilis NCIB 3610 at 2.5 mg/ml by agar disk diffusion assay; type: functional
# Candida albicans [7] = assay: Antifungal activity against Candida albicans IMRU 3669 at 5 mg/ml by agar disk diffusion assay; type: functional; details: Candida albicans, IMRU 3669; read-out: DIZ; outline: as §1
# Candida albicans [8] = assay: Antifungal activity against Candida albicans IMRU 3669 at 1 mg/ml by agar disk diffusion assay; type: functional; details: read-out: DIZ; outline: as §1
# Pseudomonas aeruginosa [9] = assay: Antibacterial activity against Pseudomonas aeruginosa NCIB 9016 at 2.5 mg/ml by agar disk diffusion assay; type: functional
# Klebsiella pneumoniae = assay: Antimicrobial activity against Klebsiella pneumoniae NCIMB 9111 by macrotube dilution assay; type: functional
# Bacillus subtilis [10] = assay: Antimicrobial activity against Bacillus subtilis NCTC 1040 by macrotube dilution assay; type: functional
# Pseudomonas aeruginosa [11] = assay: Antibacterial activity against Pseudomonas aeruginosa NCIB 9016 at 1 mg/ml by agar disk diffusion assay; type: functional
# Pseudomonas aeruginosa [12] = assay: Antibacterial activity against Pseudomonas aeruginosa NCIB 9016 at 5 mg/ml by agar disk diffusion assay; type: functional
# Salmonella typhi [13] = assay: Antimicrobial activity against Salmonella typhi NCIMB 9331 by macrotube dilution assay; type: functional, Salmonella enterica subsp. enterica serovar Typhi; details: Salmonella enterica
# Aspergillus niger [14] = assay: Antifungal activity against Aspergillus niger Ferm-BAM C-21 at 1 mg/ml by agar disk diffusion assay; type: functional; details: read-out: DIZ; outline: as §1
# Aspergillus niger [15] = assay: Antifungal activity against Aspergillus niger Ferm-BAM C-21 at 5 mg/ml by agar disk diffusion assay; type: functional; details: read-out: DIZ; outline: as §1
# Staphylococcus aureus [16] = assay: Antimicrobial activity against Staphylococcus aureus NCTC 7447 by macrotube dilution assay; type: functional
# Aspergillus niger [17] = assay: Antifungal activity against Aspergillus niger Ferm-BAM C-21 by macrotube dilution assay; type: functional; outline: as §2
# Coxsackievirus B4 = assay: Antiviral activity against Coxsackievirus B4 infected african green monkey Vero cells at 10^-3 dilution of 5 mg/ml by plaque formation assay; type: functional
# Outline: (§3)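 Compound dilutions prepared from a 5 mg/mL DMSO stock, using the maximum non-toxic dilution for Vero cells over 3 days; 0.1 mL virus (10³) mixed with 0.1 mL compound for 1 h at room temperature; mixture inoculated onto washed Vero monolayers in 12-well plates and adsorbed at 37 °C; 2× MEM/agarose overlay applied; read-out % reduction in plaque count versus untreated virus control.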
# Escherichia coli = assay: Antibacterial activity against Escherichia coli NCTC 10416 at 5 mg/ml by agar disk diffusion assay; type: functional; details: read-out: DIZ
# Hepatovirus A = assay: Antiviral activity against HAV infected african green monkey Vero cells at 10^-3 dilution of 5 mg/ml by plaque formation assay; type: functional; outline: as §3
# Salmonella typhi [18] = assay: Antibacterial activity against Salmonella typhi NCIMB 9331 at 5 mg/ml by agar disk diffusion assay; type: functional, Salmonella enterica subsp. enterica serovar Typhi; details: Salmonella enterica, read-out: DIZ
# Staphylococcus aureus [19] = assay: Antibacterial activity against Staphylococcus aureus NCTC 7447 at 5 mg/ml by agar disk diffusion assay; type: functional; details: read-out: DIZ
# Human alphaherpesvirus 1 = assay: Antiviral activity against HSV1 infected african green monkey Vero cells at 10^-3 dilution of 5 mg/ml by plaque formation assay; type: functional; outline: as §3
# Bacillus subtilis [20] = assay: Antibacterial activity against Bacillus subtilis NCTC 1040 at 5 mg/ml by agar disk diffusion assay; type: functional; details: read-out: DIZ
compound,measurement,setting,value
N#CC(=S)Nc1ccc(Cl)c(Cl)c1,zone of inhibition at 2500 µg/mL,Candida albicans [1],40 mm
same,zone of inhibition at 2500 µg/mL,Aspergillus niger [2],45 mm
same,diameter of the inhibition zone (DIZ),Bacillus subtilis [3],43 mm
same,MIC,Candida albicans [4],0.97 µg/mL
same,diameter of the inhibition zone (DIZ),Bacillus subtilis [5],40 mm
same,diameter of the inhibition zone (DIZ),Bacillus subtilis [6],41 mm
same,zone of inhibition at 5000 µg/mL,Candida albicans [7],44 mm
same,zone of inhibition at 1000 µg/mL,Candida albicans [8],37 mm
same,diameter of the inhibition zone (DIZ),Pseudomonas aeruginosa [9],37 mm
same,MIC,Klebsiella pneumoniae,1.95 µg/mL
same,MIC,Bacillus subtilis [10],0.97 µg/mL
same,diameter of the inhibition zone (DIZ),Pseudomonas aeruginosa [11],35 mm
same,diameter of the inhibition zone (DIZ),Pseudomonas aeruginosa [12],38 mm
same,MIC,Salmonella typhi [13],0.24 µg/mL
same,zone of inhibition at 1000 µg/mL,Aspergillus niger [14],29 mm
same,zone of inhibition at 5000 µg/mL,Aspergillus niger [15],56 mm
same,MIC,Staphylococcus aureus [16],3.9 µg/mL
same,MIC,Aspergillus niger [17],15.6 µg/mL
N=C1C(=S)N(c2ccc(I)cc2)C(=O)N1c1ccc2c(c1)Cc1ccccc1-2,Activity,Coxsackievirus B4,50%
same,zone of inhibition at 5000 µg/mL,Escherichia coli,15 mm
same,Activity,Hepatovirus A,50%
same,zone of inhibition at 5000 µg/mL,Salmonella typhi [18],17 mm
same,zone of inhibition at 5000 µg/mL,Candida albicans [7],13 mm
same,zone of inhibition at 5000 µg/mL,Staphylococcus aureus [19],13.5 mm
same,Activity,Human alphaherpesvirus 1,70%
same,zone of inhibition at 5000 µg/mL,Bacillus subtilis [20],13.5 mm
